According to ChEMBL document CHEMBL1153359, “Synthesis and biological evaluation of N4-(hetero)arylsulfonylquinoxalinones as HIV-1 reverse transcriptase inhibitors” (Bioorg Med Chem, 2009):

The molecules below were run on Human immunodeficiency virus 1 (assay: Inhibition of HIV1 replication in human 293T cells preincubated 15 mins prior to infection measured after 48 hrs postinfection by luciferase reporter gene assay). Conditions: Human immunodeficiency virus 1, HEK-293T.
Format: functional, organism-based
In short: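 Pseudotyped virus was made by co-transfecting 293 cells with the env-deficient HIV-1 luciferase vector pNL4-3.luc.R-E- and a VSV-G plasmid (modified calcium phosphate method). 293ET target cells were seeded at 6 × 10⁴ per well the day before infection. Compound was added 15 min before the VSVG/HIV-1 virus, with a solvent-only control. Cells were lysed 48 h post-infection.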

Structure (SMILES) | IC50 [µM]
CCC1C(=O)Nc2ccc(Cl)cc2N1S(=O)(=O)c1ccsc1C(=O)OC (stereo unspecified) | 6.3
COC(=O)c1sccc1S(=O)(=O)N1CC(=O)Nc2ccc(F)cc21 | 2.02
N#Cc1cccc(S(=O)(=O)N2CC(=O)Nc3ccc(F)cc32)c1 | > 100
COC(=O)c1sccc1S(=O)(=O)N1c2cc(Cl)ccc2NC(=O)C1C (stereo unspecified) | 0.2
O=C1CN(S(=O)(=O)c2cccc3cccnc23)c2cc(F)ccc2N1 | 0.98
CC1C(=O)Nc2ccc(F)cc2N1S(=O)(=O)c1cccc(C#N)c1 (stereo unspecified) | 55
CCC1C(=O)Nc2ccc(F)cc2N1S(=O)(=O)c1ccsc1C(=O)OC (stereo unspecified) | 5
O=C1CN(S(=O)(=O)c2cccc3cccnc23)c2ccc(C(F)(F)F)cc2N1 | > 100
CC1C(=O)Nc2ccc(Cl)cc2N1S(=O)(=O)c1cccc2cccnc12 (stereo unspecified) | 0.65
CC1C(=O)Nc2ccc(F)cc2N1S(=O)(=O)c1cc(Cl)sc1Cl (stereo unspecified) | > 100
CCC1C(=O)Nc2ccc(Cl)cc2N1S(=O)(=O)c1cccc2cccnc12 (stereo unspecified) | > 100
COC(=O)c1sccc1S(=O)(=O)N1c2cc(F)ccc2NC(=O)C1C (stereo unspecified) | 0.2
O=C1Nc2ccc(Cl)cc2[C@@](C#CC2CC2)(C(F)(F)F)O1 [EFAVIRENZ] | 0.0013
COC(=O)c1sccc1S(=O)(=O)N1CC(=O)Nc2cc(C(F)(F)F)ccc21 | > 100
COC(=O)CC1C(=O)Nc2ccc(F)cc2N1S(=O)(=O)c1ccsc1C(=O)OC (stereo unspecified) | > 100
Cc1cn([C@H]2C[C@H](N=[N+]=[N-])[C@@H](CO)O2)c(=O)[nH]c1=O [ZIDOVUDINE] | 0.048
CC1C(=O)Nc2ccc(F)cc2N1S(=O)(=O)c1ccc([N+](=O)[O-])cc1 (stereo unspecified) | > 100
COC(=O)c1sccc1S(=O)(=O)N1c2cc(F)ccc2NC(=O)C1CCSC (stereo unspecified) | > 100
O=C1CN(S(=O)(=O)c2cccc3cccnc23)c2cc(Cl)ccc2N1 | 0.33
COC(=O)c1sccc1S(=O)(=O)N1CC(=O)Nc2ccc(Cl)cc21 | 0.83
CC1C(=O)Nc2ccc(F)cc2N1S(=O)(=O)c1cccc2cccnc12 (stereo unspecified) | 7
